# From ChEMBL document CHEMBL3526048, “In vitro metabolism of rivoglitazone, a novel peroxisome proliferator-activated receptor γ agonist, in rat, monkey, and human liver microsomes and freshly isolated hepatocytes” (Drug Metab Dispos, 2011)
# Legend:
# [1] = Drug metabolism in rat hepatocytes assessed as formation of 3-(4-((6-methoxy-1-methyl-1H-benzo[d]imidazol-2-yl)methoxy)phenyl)-2-(methylsulfonyl)propanamide at 30 uM after 3 hrs by radio-HPLC/LC-MS/MS analysis in presence of NADPH-generating system/SAM; format: ADME, cell-based, Hepatocyte
# [2] = target: T1, UDP-glucuronosyltransferase 2B15 (Homo sapiens, UniProt P54855); experiment: Activity of human UGT2B15 expressed in microsomes isolated from baculovirus infected insect cell assessed as enzyme-mediated (2S,3S,4S,5R,6R)-6-((1-carboxy-2-(4-((6-methoxy-1-methyl-1H-benzo[d]imidazol-2-yl)methoxy)phenyl)ethylthio)carbonylamino)-3,4,5-trihydroxytetrahydro-2H-pyran-2-carboxylic acid formation at 20 uM after 4 hrs by radio-HPLC/LC-MS/MS analysis in presence of UDPGA; format: ADME
# T1 sequence (P54855 whole entry): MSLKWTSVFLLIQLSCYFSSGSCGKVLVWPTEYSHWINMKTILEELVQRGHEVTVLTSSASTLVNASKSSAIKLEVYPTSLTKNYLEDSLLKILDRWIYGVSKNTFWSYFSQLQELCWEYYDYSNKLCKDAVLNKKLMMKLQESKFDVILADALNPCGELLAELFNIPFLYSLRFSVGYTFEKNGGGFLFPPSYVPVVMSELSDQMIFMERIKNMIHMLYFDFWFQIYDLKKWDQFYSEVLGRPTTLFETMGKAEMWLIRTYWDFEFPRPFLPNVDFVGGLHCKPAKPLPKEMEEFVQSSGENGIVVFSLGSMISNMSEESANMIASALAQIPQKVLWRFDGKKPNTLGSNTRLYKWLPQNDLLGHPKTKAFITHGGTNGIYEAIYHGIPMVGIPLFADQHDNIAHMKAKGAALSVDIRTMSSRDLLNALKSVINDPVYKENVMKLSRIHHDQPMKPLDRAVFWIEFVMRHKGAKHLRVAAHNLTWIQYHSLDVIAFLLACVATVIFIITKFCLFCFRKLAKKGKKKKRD
# [3] = Drug metabolism in human hepatocytes assessed as formation of (2S,3S,4S,5R,6R)-3,4,5-trihydroxy-6-(5-(4-((6-methoxy-1-methyl-1H-benzo[d]imidazol-2-yl)methoxy)benzyl)-2,4-dioxothiazolidin-3-yl)tetrahydro-2H-pyran-2-carboxylic acid at 30 uM after 3 hrs by radio-HPLC/LC-MS/MS analysis in presence of UDPGA and UDPGA/SAM; format: ADME, cell-based, Hepatocyte
# Cytochrome P450 2C9 [4] = target: T2, Cytochrome P450 2C9 (Homo sapiens, UniProt P11712); experiment: Activity of human CYP2C9 expressed in microsomes isolated from baculovirus infected insect cell assessed as enzyme-mediated 5-hydroxy-5-(4-((6-methoxy-1-methyl-1H-benzo[d]imidazol-2-yl)methoxy)benzyl)thiazolidine-2,4-dione formation at 20 uM after 2 hrs by radio-HPLC/LC-MS/MS analysis in presence of NADPH-generating system and NADPH-generating system/SAM; format: ADME
# Cytochrome P450 1A2 [5] = target: T3, Cytochrome P450 1A2 (Homo sapiens, UniProt P05177); experiment: Activity of human CYP1A2 expressed in microsomes isolated from baculovirus infected insect cell assessed as enzyme-mediated 3-(4-((6-methoxy-1-methyl-1H-benzo[d]imidazol-2-yl)methoxy)phenyl)-2-(methylthio)propanoic acid formation at 20 uM after 2 hrs by radio-HPLC/LC-MS/MS analysis in presence of NADPH-generating system/SAM and UDPGA/SAM; format: ADME
# T3 sequence (P05177 whole entry): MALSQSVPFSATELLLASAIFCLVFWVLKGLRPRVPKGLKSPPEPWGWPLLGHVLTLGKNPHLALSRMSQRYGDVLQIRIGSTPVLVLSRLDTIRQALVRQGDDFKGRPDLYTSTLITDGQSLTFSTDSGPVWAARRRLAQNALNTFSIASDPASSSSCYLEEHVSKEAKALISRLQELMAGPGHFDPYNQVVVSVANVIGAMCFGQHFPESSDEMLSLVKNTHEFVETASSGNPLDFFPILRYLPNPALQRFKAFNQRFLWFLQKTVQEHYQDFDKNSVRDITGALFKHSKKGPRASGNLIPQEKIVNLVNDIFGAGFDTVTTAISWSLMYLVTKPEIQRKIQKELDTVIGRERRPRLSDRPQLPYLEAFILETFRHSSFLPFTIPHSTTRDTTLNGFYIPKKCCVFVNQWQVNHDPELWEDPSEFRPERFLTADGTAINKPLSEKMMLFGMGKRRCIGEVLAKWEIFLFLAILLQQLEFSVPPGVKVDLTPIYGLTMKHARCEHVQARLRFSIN
# Liver microsome [6] = experiment: Drug metabolism in human liver microsomes assessed as formation of (2S,3S,4S,5R,6R)-6-((1-carboxy-2-(4-((6-methoxy-1-methyl-1H-benzo[d]imidazol-2-yl)methoxy)phenyl)ethylthio)carbonylamino)-3,4,5-trihydroxytetrahydro-2H-pyran-2-carboxylic acid at 20 uM after 4 hrs by radio-HPLC/LC-MS/MS analysis in presence of UDPGA and UDPGA/SAM; format: ADME
# Liver microsome [7] = experiment: Drug metabolism in human liver microsomes assessed as formation of 5-(4-((6-hydroxy-1-methyl-1H-benzo[d]imidazol-2-yl)methoxy)benzyl)thiazolidine-2,4-dione at 20 uM after 2 hrs by radio-HPLC/LC-MS/MS analysis in presence of NADPH-generating system and NADPH-generating system/SAM; format: ADME
# [8] = Drug metabolism in cynomolgus monkey liver microsomes assessed as formation of (2S,3S,4S,5R,6R)-3,4,5-trihydroxy-6-(5-(4-((6-methoxy-1-methyl-1H-benzo[d]imidazol-2-yl)methoxy)benzyl)-2,4-dioxothiazolidin-3-yl)tetrahydro-2H-pyran-2-carboxylic acid at 20 uM after 4 hrs by radio-HPLC/LC-MS/MS analysis in presence of UDPGA and UDPGA/SAM; format: ADME, Macaca fascicularis
# Liver microsome [9] = experiment: Drug metabolism in human liver microsomes assessed as formation of 2-amino-3-((1-carboxy-2-(4-((6-methoxy-1-methyl-1H-benzo[d]imidazol-2-yl)methoxy)phenyl)ethyl)disulfanyl)propanoic acid at 20 uM by radio-HPLC/LC-MS/MS analysis; format: ADME
# [10] = Drug metabolism in cynomolgus monkey liver microsomes assessed as formation of 5-(4-((6-methoxy-1H-benzo[d]imidazol-2-yl)methoxy)benzyl)thiazolidine-2,4-dione at 20 uM after 2 hrs by radio-HPLC/LC-MS/MS analysis in presence of NADPH-generating system and NADPH-generating system/SAM; format: ADME, Macaca fascicularis
# Cytochrome P450 1A2 [11] = target: T3, Cytochrome P450 1A2; experiment: Activity of human CYP1A2 expressed in microsomes isolated from baculovirus infected insect cell assessed as enzyme-mediated 5-(4-((6-methoxy-1H-benzo[d]imidazol-2-yl)methoxy)benzyl)thiazolidine-2,4-dione formation at 20 uM after 2 hrs by radio-HPLC/LC-MS/MS analysis in presence of NADPH-generating system and NADPH-generating system/SAM; format: ADME
# Summary of the method: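 Baculovirus/insect-cell microsomes expressing single human CYPs, 1 mg/ml protein, with 50 mM potassium phosphate (pH 7.4) or 100 mM Tris-HCl (pH 7.5). NADPH-generating system: 2 mM NADP⁺, 20 mM glucose 6-phosphate, 2 units/ml G6PDH, 10 mM MgCl₂. [¹⁴C]rivoglitazone at 20 μM, 2 h at 37°C with shaking. Control used insect-cell control supersomes. Stopped with acetonitrile; supernatant concentrated under nitrogen; metabolites analysed by radio-HPLC, LC-MS and LC-MS/MS.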
# Cytochrome P450 2C19 = Cytochrome P450 2C19 (Homo sapiens, UniProt P33261); experiment: Activity of human CYP2C19 expressed in microsomes isolated from baculovirus infected insect cell assessed as enzyme-mediated (2S,3S,4S,5R,6R)-3,4,5-trihydroxy-6-(5-(4-((6-methoxy-1-methyl-1H-benzo[d]imidazol-2-yl)methoxy)benzyl)-2,4-dioxothiazolidin-3-yl)tetrahydro-2H-pyran-2-carboxylic acid formation at 20 uM after 2 hrs by radio-HPLC/LC-MS/MS analysis in presence of UDPGA and UDPGA/SAM; format: ADME
# Cytochrome P450 2C9 [12] = target: T2, Cytochrome P450 2C9; experiment: Activity of human CYP2C9 expressed in microsomes isolated from baculovirus infected insect cell assessed as enzyme-mediated 3-(4-((6-methoxy-1-methyl-1H-benzo[d]imidazol-2-yl)methoxy)phenyl)-2-(methylthio)propanamide formation at 20 uM after 2 hrs by radio-HPLC/LC-MS/MS analysis in presence of NADPH-generating system/SAM; format: ADME
# [13] = Drug metabolism in monkey hepatocytes assessed as formation of 5-hydroxy-5-(4-((6-methoxy-1-methyl-1H-benzo[d]imidazol-2-yl)methoxy)benzyl)thiazolidine-2,4-dione at 30 uM after 3 hrs by radio-HPLC/LC-MS/MS analysis in presence of NADPH-generating system and NADPH-generating system/SAM; conditions: cynomolgus monkey
# T2 sequence (P11712 whole entry): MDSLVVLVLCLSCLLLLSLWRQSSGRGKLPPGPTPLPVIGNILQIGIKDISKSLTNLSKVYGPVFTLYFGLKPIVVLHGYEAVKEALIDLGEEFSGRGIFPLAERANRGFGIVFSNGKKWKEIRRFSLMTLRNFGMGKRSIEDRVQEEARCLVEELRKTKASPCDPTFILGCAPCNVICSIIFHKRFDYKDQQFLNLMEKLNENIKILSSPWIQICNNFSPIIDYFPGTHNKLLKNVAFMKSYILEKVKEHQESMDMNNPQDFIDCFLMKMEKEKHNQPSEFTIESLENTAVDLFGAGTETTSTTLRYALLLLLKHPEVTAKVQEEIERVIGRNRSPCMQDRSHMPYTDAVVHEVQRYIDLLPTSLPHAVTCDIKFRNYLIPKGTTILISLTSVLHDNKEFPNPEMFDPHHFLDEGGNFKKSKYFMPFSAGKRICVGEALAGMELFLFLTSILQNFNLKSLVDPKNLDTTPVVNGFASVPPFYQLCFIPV
# Cytochrome P450 2C19, sequence (P33261 whole entry): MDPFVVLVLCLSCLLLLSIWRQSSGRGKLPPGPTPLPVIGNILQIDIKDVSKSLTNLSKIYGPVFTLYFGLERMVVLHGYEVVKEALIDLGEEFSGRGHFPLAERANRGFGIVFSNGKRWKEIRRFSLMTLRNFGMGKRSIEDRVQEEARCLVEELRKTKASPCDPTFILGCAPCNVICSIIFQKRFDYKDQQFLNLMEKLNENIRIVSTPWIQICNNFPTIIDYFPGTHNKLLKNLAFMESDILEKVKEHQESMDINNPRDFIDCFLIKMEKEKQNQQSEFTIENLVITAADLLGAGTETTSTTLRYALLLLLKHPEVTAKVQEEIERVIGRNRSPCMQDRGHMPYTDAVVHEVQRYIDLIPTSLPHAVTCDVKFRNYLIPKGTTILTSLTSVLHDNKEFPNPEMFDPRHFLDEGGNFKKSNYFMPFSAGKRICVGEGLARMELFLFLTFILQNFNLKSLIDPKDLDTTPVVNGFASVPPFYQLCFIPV
smiles,measurement,setting,value
COc1ccc2nc(COc3ccc(C[14CH]4SC(=O)NC4=O)cc3)n(C)c2c1.Cl (racemic),Drug metabolism,[1],metabolite_detected
same,Drug metabolism,[2],metabolite_not_detected
same,Drug metabolism,[3],metabolite_detected
same,Drug metabolism,Cytochrome P450 2C9 [4],metabolite_detected
same,Drug metabolism,Cytochrome P450 1A2 [5],metabolite_not_detected
same,Drug metabolism,Liver microsome [6],metabolite_detected
same,Drug metabolism,Liver microsome [7],metabolite_detected
same,Drug metabolism,[8],metabolite_detected
same,Drug metabolism,Liver microsome [9],metabolite_not_detected
same,Drug metabolism,[10],metabolite_detected
same,Drug metabolism,Cytochrome P450 1A2 [11],metabolite_detected
same,Drug metabolism,Cytochrome P450 2C19,metabolite_not_detected
same,Drug metabolism,Cytochrome P450 2C9 [12],metabolite_not_detected
same,Drug metabolism,[13],metabolite_detected
